Source: PubChem BioAssay (Sanford-Burnham Center for Chemical Genomics)
APJ ag: activates the human apelin receptor APJ; 330,000 compounds, 0.11% hits; CHO-K1 APJ PathHunter beta-arrestin, luminescence; 0% DMSO wells, 100% apelin; P35414; activation, % at 20 µM;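 active means activation more than six SD over the plate average, tested at 20 µM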;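 further: 0% = DMSO alone and 100% = apelin-13 at 10 nM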
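Assay system: CHO-K1 cells stably expressing ProLink-tagged human APJ and arrestin–beta-gal acceptor. Compound dosing: 20 µM single point, 1% DMSO. Times: 16-18 h seeding, 90 min dark compound exposure, 60 min detection. Detection: beta-gal luminescence. Evaluation: APJ–arrestin association signal. Controls: negative DMSO alone, positive Apelin-13 at 10 nM.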
CCR6 antagonist: blocks CCL20-driven beta-arrestin recruitment at human CCR6; CHO-K1 CCR6 PathHunter beta-arrestin, luminescence, CCL20-stimulated; 340,000 compounds, 0.49% hits; P51684; inhibition, % at 20 µM; AID 493098;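 active means compounds whose inhibition of the agonist-driven luminescence signal at 20 µM reaches about 50%, limit read from the data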;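 further: cells stimulated with CCL20 at 14 nM final; plate controls were DMSO with CCL20 for no effect and DMSO without agonist for full effect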
EBI2 block: EBI2 (human) antagonism. EBI2 beta-arrestin recruitment, luminescence, 7a,25-OHC stimulated. 360,000 compounds, 0.81% hits. inhibition, % at 5 µM. P32249; in the data active means inhibition above about 38%;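 further: enzyme fragment complementation signal reports receptor beta-arrestin coupling in cells; 0% = agonist plus DMSO wells and 100% = wells without agonist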
CXCR6 inh: blocks human CXCR6 beta-arrestin recruitment. O00574. CHO-K1 PathHunter CXCR6 beta-arrestin, luminescence. inhibition, % at 20 µM. 360,000 compounds, 0.36% hits. AID 602244; in the data active means inhibition above about 34%, passing the limit was not always enough;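 further: antagonist mode with CXCL16 agonist at 10 nM final; 0% = 10 nM CXCL16 with DMSO and 100% = unstimulated wells without agonist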
Target sequence (O00574 whole entry, looked up): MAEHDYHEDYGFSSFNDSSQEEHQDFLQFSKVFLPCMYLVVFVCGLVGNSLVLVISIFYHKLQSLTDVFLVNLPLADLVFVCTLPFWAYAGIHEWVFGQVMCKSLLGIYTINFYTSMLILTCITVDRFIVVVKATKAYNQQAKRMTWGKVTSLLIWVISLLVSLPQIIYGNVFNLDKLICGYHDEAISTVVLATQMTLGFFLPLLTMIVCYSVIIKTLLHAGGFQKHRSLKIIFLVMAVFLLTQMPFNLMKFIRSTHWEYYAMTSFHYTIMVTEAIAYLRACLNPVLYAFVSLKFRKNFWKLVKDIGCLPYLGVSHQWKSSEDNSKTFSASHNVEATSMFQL
APJ antag: blocks the human apelin receptor APJ. CHO-K1 APJ beta-arrestin complementation, luminescence. inhibition, % at 20 µM. 330,000 compounds, 0.32% hits;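 active means inhibition above about 40% at 20 µM, limit read from the data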;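 further: cells challenged with 10 nM apelin-13 agonist together with compound; plate controls were apelin-13 plus DMSO wells for no effect and DMSO wells lacking apelin-13 for full effect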
* marks the source's active call; other numbers are inactive results. Rows were chosen to be rich in hits. Some 1.5% of all compounds tested hit in one or more screens of this group.

Results for Cc1ccc(NN2C(=O)C=C(c3ccc(Cl)cc3)C2=O)cc1 ?
APJ ag: 4; CCR6 antagonist: 12; EBI2 block: 46*; CXCR6 inh: 0; APJ antag: -12

Results for COc1ccc(CSc2nc3ccccc3c(=O)n2CCCN2CCOCC2)cc1F ?
APJ ag: 0; CCR6 antagonist: 20; EBI2 block: 12; CXCR6 inh: 4; APJ antag: 26

What do the screens show for `O=C(O)c1ccccc1NS(=O)(=O)c1cccc(C(F)(F)F)c1`?
APJ ag: -4; CCR6 antagonist: 3; EBI2 block: -11; CXCR6 inh: 6; APJ antag: 9

What do the screens show for `Cc1ccc2c(c1)[C@H]1[C@H](CO2)[C@H](c2ccccc2)[C@]2(C)C(=O)N(Cc3ccc(F)cc3)CC(=O)N12`?
APJ ag: -2; CCR6 antagonist: -2; EBI2 block: 30; CXCR6 inh: 11; APJ antag: -4

What do the screens show for `CCC1=NN(C(=O)c2cccc(Br)c2)C(O)(c2ccc(Br)cc2)C1` (centres undefined)?
APJ ag: -5; CCR6 antagonist: 56*; EBI2 block: 13; CXCR6 inh: 32; APJ antag: 28

What do the screens show for `OC(c1ccc(-c2ccccc2)cc1)c1ncc(-c2ccccc2Cl)[nH]1` (centres undefined)?
EBI2 block: 8; CXCR6 inh: -6

How did COc1ccc(-c2sc3ccc(OC)cc3c2-c2ccc(OCCN3CCOCC3)cc2)cc1 do in these assays?
CCR6 antagonist: 28; EBI2 block: 52*; CXCR6 inh: -4

What do the screens show for `CC1=NN(c2ccc(C)cc2)C(=O)/C1=C\C=C\c1ccccc1`?
APJ ag: -1; CCR6 antagonist: 12; EBI2 block: -6; CXCR6 inh: 5; APJ antag: 8

What do the screens show for `O=S(=O)(/C(=C\c1ccc(C(F)(F)F)cc1)c1nc2ccccc2[nH]1)c1ccccc1`?
EBI2 block: 45*; CXCR6 inh: 23

What do the screens show for `O=C(NC1CCOc2ccccc21)c1ccc(Cl)nc1` (centres undefined)?
APJ ag: -2; CCR6 antagonist: 9; EBI2 block: -1; CXCR6 inh: 3; APJ antag: 0

How did CN1CCN(c2ccccc2NC(=O)c2ccc(-c3cccc(Cl)c3)o2)CC1 do in these assays?
APJ ag: -5; CCR6 antagonist: 55*; EBI2 block: 19; CXCR6 inh: -10; APJ antag: 11

Results for CCCn1c(N2CCN(C(=O)/C=C/C(=O)O)CC2)nc2ccccc21 ?
APJ ag: -2; CCR6 antagonist: -3; EBI2 block: -7; CXCR6 inh: 1; APJ antag: 8

How did Cc1ccc(-c2csc3nc4c5ccccc5c(NCCCN(C)C)nn4c(=O)c23)cc1 do in these assays?
APJ ag: 11*; CCR6 antagonist: 21; EBI2 block: -7; CXCR6 inh: 1; APJ antag: 14

Results for COc1ccc(C(=O)NC(C)c2ccncc2)cc1S(=O)(=O)N(C)Cc1ccccc1 (centres undefined) ?
APJ ag: 1; CCR6 antagonist: 10; EBI2 block: 6; CXCR6 inh: -2; APJ antag: 1

How did COc1ccc(C(=O)NNC(=S)NC(=O)C(C)(C)C)cc1 do in these assays?
APJ ag: -9; CCR6 antagonist: 62*; EBI2 block: 5; CXCR6 inh: 36; APJ antag: 28

What do the screens show for `COc1cccc2sc(Nc3nc(-c4ccncc4)cs3)nc12`?
APJ ag: 0; CCR6 antagonist: 30; EBI2 block: 73*; CXCR6 inh: 32; APJ antag: 19

What do the screens show for `O=C(CCNS(=O)(=O)c1ccccc1C(F)(F)F)NCCCc1ccccc1`?
APJ ag: -3; CCR6 antagonist: -6; EBI2 block: 1; CXCR6 inh: -5; APJ antag: -11

What do the screens show for `CCN(CC)c1ccc(Nc2nc(N3CCOCC3)c3ccccc3n2)cc1`?
APJ ag: 6; CCR6 antagonist: -1; EBI2 block: 45*; CXCR6 inh: 1; APJ antag: -24

How did COC(=O)N/N=C/c1cc(N=Nc2ccccc2Cl)ccc1O do in these assays?
APJ ag: -5; CCR6 antagonist: 58*; EBI2 block: 1; CXCR6 inh: 32; APJ antag: 11

Results for CN(C)c1ccc(/C=C2/C[N+](C)(C)C/C(=C/c3ccc(N(C)C)cc3)C2=O)cc1 ?
CCR6 antagonist: 62*; EBI2 block: -17; CXCR6 inh: 49*
